≈ marks a conversion by molar mass, not a printed value. Calls of active or inactive are those of the source. No cut-off for these calls is given here. Numbered stars: 1 amine (or outer) side, 2 acyl side, 3 side chain; on linkers, the order of the positions; unused ones are H or OH. Square brackets hold non-standard residues; d marks the D form. Peptide text beside a SMILES is read from it. X1 = C[C@H]1CCN([*:1])[C@@H]1C(=O)[*:2]; dLac(3-vinyl) = C=CC[C@@H](O)C(=O)O; NMeF = CN[C@@H](Cc1ccccc1)C(=O)O; Hica(2S) = CC(C)C[C@H](O)C(=O)O; NMeV = CN[C@H](C(=O)O)C(C)C; NMeA = CN[C@@H](C)C(=O)O; βAla = NCCC(=O)O
Tests used:
Vibrio harveyi = experiment: Antimicrobial activity against Vibrio harveyi by well diffusion method; type: functional, organism-based
Summary of the method: (§1)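 Agar well diffusion assay against the bacterial test strain; chloromycetin run alongside as positive control. Method follows a cited earlier protocol.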

Vibrio anguillarum = experiment: Antimicrobial activity against Vibrio anguillarum by well diffusion method; type: functional, organism-based; summary of the method: as §1
Vibrio parahaemolyticus = experiment: Antimicrobial activity against Vibrio parahaemolyticus by well diffusion method; type: functional, organism-based; summary of the method: as §1
Edwardsiella tarda = experiment: Antimicrobial activity against Edwardsiella tarda by well diffusion method; type: functional, organism-based; summary of the method: as §1
Vibrio alginolyticus = experiment: Antimicrobial activity against Vibrio alginolyticus by well diffusion method; type: functional; summary of the method: as §1
Aeromonas hydrophila = experiment: Antimicrobial activity against Aeromonas hydrophila by well diffusion method; type: functional, organism-based; summary of the method: as §1
Escherichia coli = experiment: Antimicrobial activity against Escherichia coli by well diffusion method; type: functional
Staphylococcus aureus = experiment: Antimicrobial activity against Staphylococcus aureus by well diffusion method; type: functional

Structure (SMILES)	MIC (Vibrio harveyi)	MIC (Vibrio anguillarum)	MIC (Vibrio parahaemolyticus)	MIC (Edwardsiella tarda)	MIC (Vibrio alginolyticus)	MIC (Aeromonas hydrophila)	MIC (Escherichia coli) [µg/mL]	MIC (Staphylococcus aureus) [µg/mL]
Cc1c2c(c3oc4cc(=O)c(C)c5c-4c(c3c1O)O[C@H](C)[C@H]5C)O[C@H](C)[C@H]2C	inactive	inactive	inactive	inactive	inactive	inactive		
Cc1c(O)c(C(=O)O)c(O)c2c1[C@H](C)[C@@H](C)OC2=O	inactive	inactive	inactive	inactive	inactive	inactive		
COc1cc([C@H]2C[C@H]3O[C@H](C)[C@@H](C)c4c(C)c(O)cc(c43)O2)ccc1O	inactive	inactive	inactive	inactive	16 µg/mL (≈ 44.9 µM)	inactive	2 (≈ 5.61 µM)	4 (≈ 11.2 µM)
CC(C)C[C@@H]1OC(=O)CCNC(=O)[C@H](Cc2ccccc2)N(C)C(=O)[C@H](C(C)C)N(C)C(=O)[C@H](Cc2ccccc2)NC(=O)[C@@H]2CCCN2C1=O (cyclo(F[NMeV][NMeF][βAla][Hica(2S)]P))	inactive	inactive	inactive	inactive	inactive	inactive		
C=CC[C@H]1OC(=O)CCNC(=O)[C@H](C)N(C)C(=O)[C@H](C(C)C)N(C)C(=O)[C@H]([C@@H](C)CC)NC(=O)[C@@H]2CCCN2C1=O (cyclo([dLac(3-vinyl)]PI[NMeV][NMeA][βAla]))	inactive	inactive	inactive	inactive	inactive	inactive		
CC(C)C[C@@H]1OC(=O)CCNC(=O)[C@H](Cc2ccccc2)N(C)C(=O)[C@H](C(C)C)N(C)C(=O)[C@H](Cc2ccccc2)NC(=O)[C@@H]2[C@@H](C)CCN2C1=O (cyclo(F[NMeV][NMeF][βAla][Hica(2S)][X1]))	inactive	inactive	inactive	inactive	inactive	inactive		
Cc1c(O)cc2c3c1[C@H](C)[C@@H](C)O[C@@H]3C[C@H](c1ccc(O)cc1)O2	inactive	inactive	inactive	inactive	16 µg/mL (≈ 49 µM)	inactive	8 (≈ 24.5 µM)	8 (≈ 24.5 µM)
Cc1c(O)cc(O)c2c1[C@H](C)[C@@H](C)OC2=O	inactive	inactive	inactive	inactive	8 µg/mL (≈ 36 µM)	inactive		
C=CC[C@H]1OC(=O)CCNC(=O)[C@H](C)N(C)C(=O)[C@H](C(C)C)N(C)C(=O)[C@H]([C@@H](C)CC)NC(=O)[C@@H]2[C@@H](C)CCN2C1=O (cyclo(I[NMeV][NMeA][βAla][dLac(3-vinyl)][X1]))	inactive	inactive	inactive	inactive	inactive	inactive		

From ChEMBL document CHEMBL3608285, “Citrifelins A and B, Citrinin Adducts with a Tetracyclic Framework from Cocultures of Marine-Derived Isolates of Penicillium citrinum and Beauveria felina” (2015)
